Data taken from ChEMBL document CHEMBL5696442, “Discovery of type II inhibitors of TGFβ-activated kinase 1 (TAK1) and mitogen-activated protein kinase kinase kinase kinase 2 (MAP4K2)” (J Med Chem, 2015).

Columns and labels:
[1] = biological target: p38 delta/gamma (Homo sapiens) (UniProt O15264+P53778); test: Inhibition of p38delta/gamma Lys2 labeling site in human A-375 cells at 0.5 uM by KiNativ Profiling analysis relative to control; assay type: cell-based
[2] = biological target: 5'-AMP-activated protein kinase catalytic subunit alpha-2 (Homo sapiens) (UniProt P54646); test: Inhibition of AMPKa2 Lys1 labeling site in human A-375 cells at 5 uM by KiNativ Profiling analysis relative to control; assay type: cell-based
Summary of the method: (§1)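 Live A375 melanoma cells were treated with compound at 5 or 0.5 μM, then lysed. The lysates were labeled with a lysine-reactive ATP or ADP-biotin probe. Kinase protection from probe labeling was measured by KiNativ.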

[3] = biological target: Tyrosine-protein kinase Fer (Homo sapiens, UniProt P16591); test: Inhibition of FER Lys1 labeling site harbouring TSVAVKTCKEDLPQELKin human A-375 cells at 5 uM by KiNativ Profiling analysis relative to control; assay type: cell-based
[4] = biological target: Serine/threonine-protein kinase SIK3 (Homo sapiens) (UniProt Q9Y2K2); test: Inhibition of QSK Lys2 labeling site in human A-375 cells at 5 uM by KiNativ Profiling analysis relative to control; assay type: cell-based
[5] = biological target: RAC-alpha serine/threonine-protein kinase (Homo sapiens) (UniProt P31749); test: Inhibition of AKT1 ATP Loop labeling site in human A-375 cells at 0.5 uM by KiNativ Profiling analysis relative to control; assay type: cell-based; summary of the method: as §1
[6] = biological target: Calcium/calmodulin-dependent protein kinase type 1 (Homo sapiens) (UniProt Q14012); test: Inhibition of CaMK1a Lys1 labeling site in human A-375 cells at 0.5 uM by KiNativ Profiling analysis relative to control; assay type: cell-based
Summary of the method: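 Intact A375 melanoma cells were treated with compound at 5 or 0.5 μM, then lysed. Lysate kinases were labeled with a lysine-reactive ATP or ADP-biotin probe (KiNativ). Inhibition is read as protection of each kinase labeling site from probe labeling.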

[7] = biological target: Epidermal growth factor receptor (Homo sapiens) (UniProt P00533); test: Inhibition of EGFR Lys1 labeling site in human A-375 cells at 0.5 uM by KiNativ Profiling analysis relative to control; assay type: cell-based
Summary of the method: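 Live A375 melanoma cells were treated with compound at 0.5 or 5 μM, then lysed. Lysates were labeled with a lysine-reactive ATP or ADP-biotin probe. The read-out was protection of each kinase probe-labeling site from labeling, relative to control.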

[8] = biological target: T1, Scaffold protein ILK (Homo sapiens) (UniProt Q13418); test: Inhibition of ILK Lys1 labeling site in human A-375 cells at 0.5 uM by KiNativ Profiling analysis relative to control; assay type: cell-based
T1 sequence (whole entry): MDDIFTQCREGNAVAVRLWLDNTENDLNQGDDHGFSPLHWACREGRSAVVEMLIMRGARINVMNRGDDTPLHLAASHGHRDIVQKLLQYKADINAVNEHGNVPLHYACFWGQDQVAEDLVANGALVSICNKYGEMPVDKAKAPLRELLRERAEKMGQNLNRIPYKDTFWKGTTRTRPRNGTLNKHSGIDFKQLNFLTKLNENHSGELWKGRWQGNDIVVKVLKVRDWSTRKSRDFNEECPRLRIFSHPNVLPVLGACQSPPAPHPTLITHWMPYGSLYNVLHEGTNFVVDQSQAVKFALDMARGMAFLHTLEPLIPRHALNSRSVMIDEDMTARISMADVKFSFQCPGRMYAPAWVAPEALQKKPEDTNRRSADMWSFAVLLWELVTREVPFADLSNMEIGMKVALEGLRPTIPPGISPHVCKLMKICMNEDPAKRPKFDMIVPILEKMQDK

[9] = biological target: Cyclin-dependent kinase 11B (Homo sapiens) (UniProt P21127); test: Inhibition of PITSLRE Lys2 labeling site in human A-375 cells at 0.5 uM by KiNativ Profiling analysis relative to control; assay type: cell-based
[10] = biological target: Serine/threonine-protein kinase WNK3 (Homo sapiens) (UniProt Q9BYP7); test: Inhibition of Wnk3 Lys2 labeling site in human A-375 cells at 0.5 uM by KiNativ Profiling analysis relative to control; assay type: cell-based
[11] = biological target: T2, Aurora kinase C (Homo sapiens) (UniProt Q9UQB9); test: Inhibition of AurC ATP Loop labeling site in human A-375 cells at 0.05 uM by KiNativ Profiling analysis relative to control; assay type: cell-based
T2 sequence (whole entry): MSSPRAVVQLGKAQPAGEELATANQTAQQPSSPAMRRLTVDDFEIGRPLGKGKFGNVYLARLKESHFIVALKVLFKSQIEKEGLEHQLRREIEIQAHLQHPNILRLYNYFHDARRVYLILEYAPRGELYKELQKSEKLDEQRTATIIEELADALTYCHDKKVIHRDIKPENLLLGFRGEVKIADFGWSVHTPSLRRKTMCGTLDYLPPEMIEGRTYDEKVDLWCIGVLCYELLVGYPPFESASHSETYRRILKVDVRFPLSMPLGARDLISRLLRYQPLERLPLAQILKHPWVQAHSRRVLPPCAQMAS

[12] = biological target: Diacylglycerol kinase alpha (Homo sapiens) (UniProt P23743); test: Inhibition of DGKA ATP labeling site harbouring in human A-375 cells at 0.05 uM by KiNativ Profiling analysis relative to control; assay type: cell-based
[13] = biological target: Dual specificity mitogen-activated protein kinase kinase 1 (Homo sapiens) (UniProt Q02750); test: Inhibition of MAP2K1 Lys2 labeling site harbouring DVKPSNILVNSR in human A-375 cells at 0.05 uM by KiNativ Profiling analysis relative to control; assay type: cell-based
[14] = biological target: T3, Serine/threonine-protein kinase 3 (Homo sapiens) (UniProt Q13188); test: Inhibition of MST2 Lys1 labeling site in human A-375 cells at 0.05 uM by KiNativ Profiling analysis relative to control; assay type: cell-based
T3 sequence (whole entry): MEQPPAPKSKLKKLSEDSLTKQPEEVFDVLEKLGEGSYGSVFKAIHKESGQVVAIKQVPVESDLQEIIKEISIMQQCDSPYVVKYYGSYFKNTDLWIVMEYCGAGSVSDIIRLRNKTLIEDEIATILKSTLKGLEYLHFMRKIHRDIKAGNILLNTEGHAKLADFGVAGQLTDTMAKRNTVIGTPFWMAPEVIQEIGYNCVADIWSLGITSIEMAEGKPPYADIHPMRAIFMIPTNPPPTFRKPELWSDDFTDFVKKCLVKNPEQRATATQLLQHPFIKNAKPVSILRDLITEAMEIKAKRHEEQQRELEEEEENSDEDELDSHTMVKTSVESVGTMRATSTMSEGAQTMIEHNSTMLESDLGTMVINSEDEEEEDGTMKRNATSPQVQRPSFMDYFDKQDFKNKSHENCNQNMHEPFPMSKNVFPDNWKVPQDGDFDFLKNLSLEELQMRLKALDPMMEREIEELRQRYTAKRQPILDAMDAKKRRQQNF

[15] = Inhibition of p70S6K Lys2 labeling site in human A-375 cells at 0.05 uM by KiNativ Profiling analysis relative to control; conditions: condition cancer
[16] = biological target: Tyrosine-protein kinase CSK (Homo sapiens, UniProt P41240); test: Inhibition of CSK ACT labeling site harbouring VSDFGLTKEASSTQDTGKLPVKWTAPEALR in human Huh-7 cell lysate at 1 uM by KiNativ Profiling analysis relative to control; assay type: subcellular

Chain of Cyclin-dependent kinase 11B (Homo sapiens) (P21127 whole entry): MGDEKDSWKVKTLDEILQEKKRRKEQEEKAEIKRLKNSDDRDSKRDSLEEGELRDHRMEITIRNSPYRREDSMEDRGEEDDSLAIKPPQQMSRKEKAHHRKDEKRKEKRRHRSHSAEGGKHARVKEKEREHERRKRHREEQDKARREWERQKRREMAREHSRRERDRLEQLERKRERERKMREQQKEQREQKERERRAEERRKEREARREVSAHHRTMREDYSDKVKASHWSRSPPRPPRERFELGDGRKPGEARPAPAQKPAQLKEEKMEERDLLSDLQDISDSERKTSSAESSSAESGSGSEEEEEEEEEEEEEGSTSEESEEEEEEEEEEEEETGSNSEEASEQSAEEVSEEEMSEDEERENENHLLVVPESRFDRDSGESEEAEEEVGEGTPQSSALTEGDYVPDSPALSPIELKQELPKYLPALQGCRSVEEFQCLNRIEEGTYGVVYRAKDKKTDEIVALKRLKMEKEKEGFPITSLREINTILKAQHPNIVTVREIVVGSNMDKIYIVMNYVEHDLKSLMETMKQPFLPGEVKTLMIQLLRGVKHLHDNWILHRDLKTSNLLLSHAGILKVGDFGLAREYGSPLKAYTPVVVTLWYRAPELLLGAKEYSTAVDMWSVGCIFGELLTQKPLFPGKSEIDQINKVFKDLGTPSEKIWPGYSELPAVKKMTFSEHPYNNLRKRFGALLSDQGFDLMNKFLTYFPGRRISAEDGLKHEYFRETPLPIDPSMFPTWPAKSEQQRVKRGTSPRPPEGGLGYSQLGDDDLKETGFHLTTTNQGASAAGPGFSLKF
Chain of Tyrosine-protein kinase Fer (P16591 whole entry, looked up): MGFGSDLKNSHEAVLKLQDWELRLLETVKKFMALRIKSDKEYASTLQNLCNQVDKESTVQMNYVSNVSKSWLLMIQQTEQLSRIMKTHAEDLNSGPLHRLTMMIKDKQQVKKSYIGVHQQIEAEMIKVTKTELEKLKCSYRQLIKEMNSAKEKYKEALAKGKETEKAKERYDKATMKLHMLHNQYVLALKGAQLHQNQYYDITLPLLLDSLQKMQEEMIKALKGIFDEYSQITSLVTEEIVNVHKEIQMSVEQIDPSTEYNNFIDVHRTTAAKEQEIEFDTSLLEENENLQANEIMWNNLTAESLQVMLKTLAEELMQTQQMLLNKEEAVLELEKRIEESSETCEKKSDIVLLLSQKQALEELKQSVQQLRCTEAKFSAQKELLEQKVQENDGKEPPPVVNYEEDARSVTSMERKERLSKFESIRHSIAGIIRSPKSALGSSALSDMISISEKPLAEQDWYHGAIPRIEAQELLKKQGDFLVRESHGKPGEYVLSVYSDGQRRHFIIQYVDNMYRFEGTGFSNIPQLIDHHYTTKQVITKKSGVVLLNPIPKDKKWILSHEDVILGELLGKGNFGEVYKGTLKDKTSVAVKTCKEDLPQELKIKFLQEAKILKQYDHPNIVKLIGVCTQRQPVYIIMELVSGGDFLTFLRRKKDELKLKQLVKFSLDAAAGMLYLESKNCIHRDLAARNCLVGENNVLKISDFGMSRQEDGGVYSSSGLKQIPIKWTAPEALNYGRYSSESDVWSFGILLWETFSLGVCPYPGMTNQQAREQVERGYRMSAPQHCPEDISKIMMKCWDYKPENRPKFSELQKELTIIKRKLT
Chain of Serine/threonine-protein kinase WNK3 (Homo sapiens) (Q9BYP7 whole entry): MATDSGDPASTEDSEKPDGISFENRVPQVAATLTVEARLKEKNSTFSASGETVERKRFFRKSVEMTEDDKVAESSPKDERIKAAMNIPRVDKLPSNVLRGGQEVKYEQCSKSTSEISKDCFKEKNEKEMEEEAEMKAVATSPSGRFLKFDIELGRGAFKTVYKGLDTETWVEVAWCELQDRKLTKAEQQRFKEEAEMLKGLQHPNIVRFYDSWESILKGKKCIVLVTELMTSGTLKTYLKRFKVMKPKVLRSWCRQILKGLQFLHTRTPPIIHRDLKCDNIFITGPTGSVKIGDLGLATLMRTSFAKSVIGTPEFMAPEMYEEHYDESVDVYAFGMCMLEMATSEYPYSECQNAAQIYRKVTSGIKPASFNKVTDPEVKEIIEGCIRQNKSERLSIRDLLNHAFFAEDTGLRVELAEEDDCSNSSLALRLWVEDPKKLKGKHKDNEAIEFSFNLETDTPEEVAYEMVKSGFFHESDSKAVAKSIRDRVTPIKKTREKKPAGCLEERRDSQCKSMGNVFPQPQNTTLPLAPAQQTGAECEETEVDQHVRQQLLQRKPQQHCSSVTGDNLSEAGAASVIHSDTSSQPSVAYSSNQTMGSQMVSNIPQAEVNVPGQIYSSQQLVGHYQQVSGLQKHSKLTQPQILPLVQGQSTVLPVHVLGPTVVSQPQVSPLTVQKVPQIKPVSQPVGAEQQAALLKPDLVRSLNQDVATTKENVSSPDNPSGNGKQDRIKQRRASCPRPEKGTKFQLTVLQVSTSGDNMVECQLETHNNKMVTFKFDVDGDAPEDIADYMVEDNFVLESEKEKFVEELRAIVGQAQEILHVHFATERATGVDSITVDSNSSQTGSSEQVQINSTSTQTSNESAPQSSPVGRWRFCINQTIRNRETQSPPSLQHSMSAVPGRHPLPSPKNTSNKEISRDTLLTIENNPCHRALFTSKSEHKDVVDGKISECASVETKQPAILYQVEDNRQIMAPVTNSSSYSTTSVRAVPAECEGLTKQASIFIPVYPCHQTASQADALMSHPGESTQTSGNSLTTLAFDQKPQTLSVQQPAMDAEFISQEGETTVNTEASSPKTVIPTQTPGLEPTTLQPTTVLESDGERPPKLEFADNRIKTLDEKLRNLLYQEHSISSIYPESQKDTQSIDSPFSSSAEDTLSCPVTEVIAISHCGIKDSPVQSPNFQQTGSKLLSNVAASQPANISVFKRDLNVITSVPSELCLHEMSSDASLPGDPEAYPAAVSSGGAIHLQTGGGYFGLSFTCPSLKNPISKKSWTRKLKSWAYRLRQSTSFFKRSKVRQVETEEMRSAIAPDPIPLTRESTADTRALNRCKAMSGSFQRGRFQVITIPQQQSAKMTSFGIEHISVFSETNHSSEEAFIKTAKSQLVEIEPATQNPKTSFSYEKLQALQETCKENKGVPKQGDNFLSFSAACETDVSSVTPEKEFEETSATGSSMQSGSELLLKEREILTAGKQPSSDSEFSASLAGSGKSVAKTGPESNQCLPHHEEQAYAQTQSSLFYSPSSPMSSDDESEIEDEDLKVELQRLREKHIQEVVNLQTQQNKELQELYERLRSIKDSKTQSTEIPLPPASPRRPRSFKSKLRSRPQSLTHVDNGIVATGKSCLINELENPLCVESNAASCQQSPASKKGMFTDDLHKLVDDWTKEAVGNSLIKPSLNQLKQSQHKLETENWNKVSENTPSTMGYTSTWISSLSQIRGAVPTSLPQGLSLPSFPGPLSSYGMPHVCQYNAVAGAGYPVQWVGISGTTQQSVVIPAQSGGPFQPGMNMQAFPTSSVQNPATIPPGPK
Chain of Serine/threonine-protein kinase SIK3 (Homo sapiens) (Q9Y2K2 whole entry, looked up): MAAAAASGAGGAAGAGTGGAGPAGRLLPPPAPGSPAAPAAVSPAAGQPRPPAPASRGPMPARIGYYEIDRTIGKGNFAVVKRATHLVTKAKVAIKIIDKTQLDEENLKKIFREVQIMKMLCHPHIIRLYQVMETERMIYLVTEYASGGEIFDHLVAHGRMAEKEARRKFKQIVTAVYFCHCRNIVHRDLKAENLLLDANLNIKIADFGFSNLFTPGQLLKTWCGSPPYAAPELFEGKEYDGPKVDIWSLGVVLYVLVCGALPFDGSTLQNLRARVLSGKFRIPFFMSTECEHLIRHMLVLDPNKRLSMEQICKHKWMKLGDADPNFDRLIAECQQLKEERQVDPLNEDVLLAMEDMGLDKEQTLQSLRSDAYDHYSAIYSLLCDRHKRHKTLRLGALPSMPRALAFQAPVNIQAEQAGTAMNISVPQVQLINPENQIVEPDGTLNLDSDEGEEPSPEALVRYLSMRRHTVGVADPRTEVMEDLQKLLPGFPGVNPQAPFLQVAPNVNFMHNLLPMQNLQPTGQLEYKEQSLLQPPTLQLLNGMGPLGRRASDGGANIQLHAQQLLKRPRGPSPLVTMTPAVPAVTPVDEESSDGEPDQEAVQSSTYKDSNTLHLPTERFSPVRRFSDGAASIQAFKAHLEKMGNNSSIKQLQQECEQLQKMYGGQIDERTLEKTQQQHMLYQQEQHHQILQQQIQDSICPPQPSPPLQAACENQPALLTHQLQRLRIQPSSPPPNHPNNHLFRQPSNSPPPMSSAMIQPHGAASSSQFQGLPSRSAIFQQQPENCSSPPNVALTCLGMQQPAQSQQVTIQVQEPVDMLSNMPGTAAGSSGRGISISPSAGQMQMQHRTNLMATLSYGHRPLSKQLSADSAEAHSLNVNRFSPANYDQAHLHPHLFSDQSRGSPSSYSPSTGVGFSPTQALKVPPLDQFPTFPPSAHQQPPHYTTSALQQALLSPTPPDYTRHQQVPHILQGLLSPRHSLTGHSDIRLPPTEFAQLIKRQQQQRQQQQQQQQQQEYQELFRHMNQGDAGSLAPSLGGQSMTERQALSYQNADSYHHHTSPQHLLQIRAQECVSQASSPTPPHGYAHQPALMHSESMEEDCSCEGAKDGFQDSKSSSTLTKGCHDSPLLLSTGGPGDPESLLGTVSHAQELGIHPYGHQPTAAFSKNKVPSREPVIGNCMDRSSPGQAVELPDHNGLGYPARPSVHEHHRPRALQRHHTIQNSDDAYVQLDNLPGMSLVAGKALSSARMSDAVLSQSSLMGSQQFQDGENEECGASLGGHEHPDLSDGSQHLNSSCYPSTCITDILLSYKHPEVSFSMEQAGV
Chain of Dual specificity mitogen-activated protein kinase kinase 1 (Homo sapiens) (Q02750 whole entry): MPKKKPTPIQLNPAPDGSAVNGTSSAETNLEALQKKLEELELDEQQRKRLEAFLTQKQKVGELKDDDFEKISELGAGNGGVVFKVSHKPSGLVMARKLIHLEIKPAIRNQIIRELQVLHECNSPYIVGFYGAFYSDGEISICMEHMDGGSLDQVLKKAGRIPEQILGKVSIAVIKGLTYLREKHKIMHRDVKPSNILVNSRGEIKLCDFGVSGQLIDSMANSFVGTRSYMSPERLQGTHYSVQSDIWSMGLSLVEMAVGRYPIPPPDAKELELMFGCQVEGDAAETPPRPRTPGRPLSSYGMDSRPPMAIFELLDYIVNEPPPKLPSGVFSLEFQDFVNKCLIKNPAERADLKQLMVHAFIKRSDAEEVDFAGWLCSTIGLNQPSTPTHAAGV

Row | Compound | inhibition [1] | inhibition [2] | inhibition [3] | inhibition [4] | inhibition [5] | inhibition [6] | inhibition [7] | inhibition [8] | inhibition [9] | inhibition [10] | inhibition [11] | inhibition [12] | inhibition [13] | inhibition [14] | inhibition at 0.05 µM [15] | inhibition [16]
1 | CCN1CCN(Cc2ccc(NC(=O)c3ccc(C)c(/C=C/c4cnc5[nH]ccc5c4OC)c3)cc2C(F)(F)F)CC1 | 25.2% | 37% | 77.9% | 28.6% | 15% | 37% | 0.4% | -1.2% | -0.4% | 7.9% | 14.1% | 14.6% | -8.3% | 9.2% | -27% | 
2 | CCN1CCN(Cc2ccc(NC(=O)c3ccc(C)c(Oc4ccnc5[nH]ccc45)c3)cc2C(F)(F)F)CC1 | 86.2% | 11.6% | 98.1% | 29.6% | -1% | 67% | -8.8% | 4.9% | -2.7% | -3% | 32.5% | -8.4% | 6.1% | -6.5% | -7.2% | 
3 | CNc1cc(Oc2cc(C(=O)Nc3cc(-n4cnc(C)c4)cc(C(F)(F)F)c3)ccc2C)ncn1 |  |  |  |  |  |  |  |  |  |  |  |  |  |  |  | -2.8%
4 | CNc1cc(Oc2cc(C(=O)Nc3cc(N4CCN(C)CC4)cc(C(F)(F)F)c3)ccc2C)ncn1 |  |  |  |  |  |  |  |  |  |  |  |  |  |  |  | 26.9%
